“And” between values parts separate entries of the source, which are not always exact repeats. Equal entries are not always repeated.
How the values were obtained:
Population PK model = format: in vivo, human
[1] = format: in vivo, human; settings: 160 mg b.i.d.
Outline: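 Final population PK model built from 4,925 plasma samples from 632 healthy volunteers and B-cell malignancy patients, on oral doses of 20–320 mg q.d. or b.i.d. Plasma levels were measured by validated HPLC-MS/MS (LLOQ 1 ng/mL). Steady-state AUCss, Cmax,ss and Cmin,ss were simulated for repeated 160 mg b.i.d. dosing, comparing 5th/95th-percentile covariate values against a median-covariate typical patient.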

[2] = Exposure at the 480-mg dose in HVs, study BGB-3111-106; format: in vivo, human
[3] = cited from earlier work
[4] = oral, patients with B-cell malignancies

Compound: C=CC(=O)N1CCC([C@@H]2CCNc3c(C(N)=O)c(-c4ccc(Oc5ccccc5)cc4)nn32)CC1 [zanubrutinib, Zanubrutinib]
- Ka, final model estimate (95% CI) (Population PK model; absorption rate constant): 0.526 (0.525, 0.526) 1/hour
- D1, bootstrap estimate median (2.5–97.5 percentiles) (Population PK model; bootstrap of 1,000 datasets): 1.114 (0.974, 1.265) hour
- IIV D1, bootstrap estimate median (2.5–97.5 percentiles) (Population PK model; bootstrap of 1,000 datasets): 62.2 (51.9, 72.4)
- IIV Q/F, bootstrap estimate median (2.5–97.5 percentiles) (Population PK model; bootstrap of 1,000 datasets): 103 (83.9, 118)
- IIV Vc/F, bootstrap estimate median (2.5–97.5 percentiles) (Population PK model; bootstrap of 1,000 datasets): 39.2 (25.9, 57.8)
- IIV Vp/F, bootstrap estimate median (2.5–97.5 percentiles) (Population PK model; bootstrap of 1,000 datasets): 80.4 (58.9, 94.6)
- IOV D1, bootstrap estimate median (2.5–97.5 percentiles) (Population PK model; bootstrap of 1,000 datasets): 62.2 (51.9, 72.4)
- IOV Vc/F, bootstrap estimate median (2.5–97.5 percentiles) (Population PK model; bootstrap of 1,000 datasets): 65.9 (49.4, 76.8)
- Ka, bootstrap estimate median (2.5–97.5 percentiles) (Population PK model; bootstrap of 1,000 datasets): 0.524 (0.481, 0.591) 1/hour
- Q/F, bootstrap estimate median (2.5–97.5 percentiles) (Population PK model; bootstrap of 1,000 datasets): 25.6 (19.9, 32.3) L/hour
- Vc/F, bootstrap estimate median (2.5–97.5 percentiles) (Population PK model; bootstrap of 1,000 datasets): 115 (88.4, 151) L
- Vp/F, bootstrap estimate median (2.5–97.5 percentiles) (Population PK model; bootstrap of 1,000 datasets): 363 (274, 513) L
- CL/F (HV), bootstrap estimate median (2.5–97.5 percentiles) (Population PK model; bootstrap of 1,000 datasets, healthy volunteers): 119 (110, 127) L/hour
- CL/F (patient), bootstrap estimate median (2.5–97.5 percentiles) (Population PK model; bootstrap of 1,000 datasets, patient): 169 (162, 178) L/hour
- effect of co-administration with PPIs and other ARAs on the PKs (Population PK model; covariate analysis, patients in clinical studies): did not appear to significantly impact
- D1, final model estimate (95% CI) (Population PK model; duration of zero-order absorption into the depot compartment): 1.13 hour and 1.128 (1.125, 1.131) hour
- coefficient of variance of elimination t 1/2 (Population PK model; final population PK model): 40.0%
- CL/F (HV), final model estimate (95% CI) (Population PK model; healthy volunteers): 118 (107, 130) L/hour
- Q/F, final model estimate (95% CI) (Population PK model; human, in vivo): 26.5 L/hour and 26.5 (26.3, 26.7) L/hour
- Vc/F, final model estimate (95% CI) (Population PK model; human, in vivo): 112 L and 112 (111, 113) L
- Vp/F, final model estimate (95% CI) (Population PK model; human, in vivo): 345 L and 345 (343, 347) L
- half-life (Population PK model; human, plasma, oral): 3.44 h
- IIV D1, final model estimate (95% CI) (Population PK model; interindividual variability): 62.3 (57.1, 67.1)
- IIV Q/F, final model estimate (95% CI) (Population PK model; interindividual variability): 102 (97.8, 106)
- IIV Vc/F, final model estimate (95% CI) (Population PK model; interindividual variability): 37.1 (NA, 53.1)
- IIV Vp/F, final model estimate (95% CI) (Population PK model; interindividual variability): 86.4 (71.3, 99.3)
- IIV estimated for CL/F (Population PK model; interindividual variability): 36.7%
- IIV estimated for Vc/F (Population PK model; interindividual variability): 37.1%
- IOV Vc/F, final model estimate (95% CI) (Population PK model; interoccasion variability): 67.5 (66.8, 68.3)
- absorption rate constant (Population PK model; typical patient with ALT of 18 U/L): 0.526 hour^‐1
- CL/F (patient), final model estimate (95% CI) (Population PK model; typical patient with B-cell malignancy, ALT 18 U/L): 170 L/hour and 170 (169, 170) L/hour
- magnitude of effect of ALT on AUCss [1]: < 15%
- magnitude of effect of ALT on Cmax,ss [1]: < 10%
- magnitude of effect of ALT on Cmin,ss [1]: < 30%
- AUC ([1]; human, plasma, oral, 160 mg, total daily AUC, typical patient): 1890 ng·h/mL
- dose dependence of exposure at the 480-mg dose [2]: less than dose‐proportional increase in exposure
- systemic accumulation after multiple-dose administration ([3]; 40 mg to 320 mg q.d. and 160 mg b.i.d.): limited systemic accumulation
- dose dependence of Cmax and AUC0–∞ ([3]; doses from 40 mg to 320 mg): dose‐proportional increase
- mean terminal elimination half-life (t 1/2) [3, 4]: 2 to 4 h
- median time to peak plasma concentration (Tmax) [3, 4]: 2 h
